Experimental data published in ChEMBL document CHEMBL1143905, “Synthesis of barbiturate-based methionine aminopeptidase-1 inhibitors” (Bioorg Med Chem Lett, 2008).

Test: Inhibition of Escherichia coli methionine aminopeptidase 1
Procedure, shortened: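 Coupled chromogenic assay at room temperature: 50 mM HEPES pH 7.5, 100 μM CoCl2, 400 μM Met-Pro-pNA substrate, 0.25–4.0 μM MetAP-1 enzyme, 10–25 μM proline aminopeptidase as coupling enzyme, varying inhibitor concentrations. pNA release read at 405 nm. Ki obtained by non-linear regression assuming a competitive steady-state model.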
`O=C1NC(=O)C(=Cc2ccc(C(=O)O)cc2)C(=O)N1` gave a Ki of 335 µM. Work on `O=C1NC(=O)C(=Cc2cccc([N+](=O)[O-])c2)C(=O)N1` yielded a Ki of 29 µM. Compound `CN1C(=O)C(=Cc2ccc([N+](=O)[O-])cc2)C(=O)N(C)C1=O` has a Ki greater than 100 µM. `O=C1NC(=S)NC(=O)C1=Cc1ccccc1` gave a Ki greater than 100 µM. Compound `COc1ccc(C=C2C(=O)N(C)C(=O)N(C)C2=O)cc1` has a Ki greater than 100 µM. With `CN1C(=O)C(=C/C=C/c2ccccc2)C(=O)N(C)C1=O` the Ki was greater than 100 µM. For `CN1C(=O)C(=Cc2cccc([N+](=O)[O-])c2)C(=O)N(C)C1=O`, the Ki was greater than 100 µM. Work on `CN(C)c1ccc(/C=C/C=C2C(=O)NC(=S)NC2=O)cc1` yielded a Ki of 17 µM. `CN1C(=O)C(=C/C=C/c2ccc(N(C)C)cc2)C(=O)N(C)C1=O` showed a Ki greater than 100 µM. Compound `CN(C)c1ccc(C=C2C(=O)NC(=O)NC2=O)cc1` has a Ki of 13 µM. Compound `CN(C)c1ccc(C=C2C(=O)NC(=S)NC2=O)cc1` has a Ki greater than 100 µM. In the case of `O=C1NC(=O)C(=C/C=C/c2ccccc2)C(=O)N1`, the Ki is reported as 12 µM. Compound `COc1ccc(C=C2C(=O)NC(=O)NC2=O)cc1` has a Ki of 25 µM. Work on `O=C1NC(=S)NC(=O)C1=Cc1ccc(F)cc1` yielded a Ki greater than 100 µM. In the case of `O=C1NC(=O)C(=Cc2ccc(F)cc2)C(=O)N1`, the Ki is reported as 89 µM. Work on `O=C1NC(=S)NC(=O)C1=Cc1ccc(O)cc1` yielded a Ki greater than 100 µM. Work on `CN(C)c1ccc(/C=C/C=C2C(=O)NC(=O)NC2=O)cc1` yielded a Ki of 0.05 µM. For `COc1ccc(C=C2C(=O)NC(=S)NC2=O)cc1`, the Ki was 87 µM. Work on `O=C1NC(=O)C(=Cc2ccccc2)C(=O)N1` yielded a Ki of 517 µM. With `CN1C(=O)C(=Cc2ccc(O)cc2)C(=O)N(C)C1=O` the Ki was greater than 100 µM. `O=C1NC(=O)C(=Cc2ccc(O)cc2)C(=O)N1` showed a Ki of 4 µM. For `O=C1NC(=S)NC(=O)C1=C/C=C/c1ccccc1`, the Ki was greater than 100 µM. Work on `CN1C(=O)C(=Cc2ccc(F)cc2)C(=O)N(C)C1=O` yielded a Ki greater than 100 µM. `CN1C(=O)C(=Cc2ccccc2)C(=O)N(C)C1=O` showed a Ki greater than 100 µM. Work on `CN1C(=O)C(=Cc2ccc(N(C)C)cc2)C(=O)N(C)C1=O` yielded a Ki greater than 100 µM. In the case of `O=C1NC(=O)C(=Cc2ccc([N+](=O)[O-])cc2)C(=O)N1`, the Ki is reported as 105 µM. In the case of `CN1C(=O)C(=Cc2ccc(C(=O)O)cc2)C(=O)N(C)C1=O`, the Ki is reported as greater than 100 µM. With `O=C1NC(=S)NC(=O)C1=Cc1ccc([N+](=O)[O-])cc1` the Ki was greater than 100 µM. `O=C1NC(=S)NC(=O)C1=Cc1cccc([N+](=O)[O-])c1` showed a Ki greater than 100 µM. For `O=C1NC(=S)NC(=O)C1=Cc1ccc(C(=O)O)cc1`, the Ki was greater than 100 µM.
